In ChEMBL document CHEMBL4373647, “Design, synthesis, and antimicrobial evaluation of 1,4-dihydroindeno[1,2-c]pyrazole tethered carbohydrazide hybrids: exploring their in silico ADMET, ergosterol inhibition and ROS inducing potential” (Medchemcomm, 2019):
In brackets after ≈: the same amount, converted by molar mass. Activity calls are given as the source filed them. The rule behind the calls is not given here.

Assays:
Staphylococcus aureus [1] = assay: Ratio of MBC to MIC against Staphylococcus aureus MTCC 96; type: functional
Pichia kudriavzevii [2] = assay: Ratio of MFC to MIC against Candida krusei MTCC 3020; type: functional
Outline: (§1)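 MIC by agar well diffusion: Candida lawns on Mueller-Hinton agar, wells loaded with compound in 10% DMSO (125–0.97 µg/mL), 24 h at 37 °C, lowest concentration giving an inhibition zone. MFC: compound in Mueller-Hinton broth (125–0.97 µg/mL) with yeast, 24 h at 37 °C, 10 µL plated on agar, lowest killing concentration after 24 h. Ratio is MFC/MIC.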

Candida albicans [3] = assay: Ratio of MFC to MIC against Candida albicans MTCC 4748; type: functional; outline: as §1
Nakaseomyces glabratus [4] = assay: Ratio of MFC to MIC against Candida glabrata MTCC 3019; type: functional; outline: as §1
Bacillus subtilis [5] = assay: Bactericidal activity against Bacillus subtilis MTCC 121 assessed as bacterial killing incubated for 24 hrs; type: functional; conditions: MTCC 121, 24 h
Outline: (§2)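 Broth tube assay: compound at 0–125 µg/mL in Mueller Hinton broth, overnight culture added to 0.5 McFarland (1.5 × 10^8 cfu/mL), held 24 h at 37 °C. 10 µL from each tube plated on Mueller Hinton agar. MBC is the lowest concentration that kills the strain. Duplicates, means reported.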

Pichia kudriavzevii [6] = assay: Fungicidal activity against Candida krusei MTCC 3020 assessed as fungal killing incubated for 24 hrs; type: functional; conditions: MTCC 3020, 24 h
Outline: (§3)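 Compound at 125–0.97 µg/mL in Mueller Hinton broth in microcentrifuge tubes, each Candida strain added, held 24 h at 37 °C. 10 µL of the treated suspension plated on Mueller Hinton agar and incubated a further 24 h at 37 °C. MFC is the lowest concentration that kills the strain. Duplicates, means reported.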

Candida albicans [7] = assay: Antifungal activity against Candida albicans MTCC 3017 assessed as inhibition of fungal growth incubated for 24 hrs by agar well diffusion method; type: functional; conditions: MTCC 3017, 24 h
Outline: (§4)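 Candida strains from MTCC, pre-cultured and spread on Mueller Hinton agar. Wells received compound dissolved in 10% DMSO, 125–0.97 µg/mL; miconazole standard over the same range, DMSO negative control. After 24 h at 37 °C, MIC was read as the lowest concentration giving an inhibition zone. Duplicate experiments, means given.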

MRC5 = assay: Cytotoxicity against human MRC5 cells incubated for 48 hrs by MTT assay; type: cell-based; conditions: MRC5, 48 h
Outline: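 Normal human lung MRC5 cells grown 24 h in 96-well plates, then exposed to a range of compound concentrations for 48 h. MTT (250 µg/mL) added for 2 h, medium replaced by DMSO, absorbance read at 570 nm. Miconazole positive control, DMSO negative control. Triplicates, mean ± S.D.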

Candida albicans [8] = assay: Antifungal activity against Candida albicans MTCC 183 assessed as inhibition of fungal growth incubated for 24 hrs by agar well diffusion method; type: functional; outline: as §4
Staphylococcus aureus [9] = assay: Ratio of MBC to MIC against Staphylococcus aureus MLS-16 MTCC 2940; type: functional
Candida albicans [10] = assay: Antifungal activity against Candida albicans MTCC 1637 assessed as inhibition of fungal growth incubated for 24 hrs by agar well diffusion method; type: functional; conditions: MTCC 1637, 24 h; outline: as §4
Staphylococcus aureus [11] = assay: Bactericidal activity against Staphylococcus aureus MLS-16 MTCC 2940 assessed as bacterial killing incubated for 24 hrs; type: functional; conditions: MLS-16 MTCC 2940, 24 h; outline: as §2
Bacillus subtilis [12] = assay: Ratio of MBC to MIC against Bacillus subtilis MTCC 121; type: functional
Staphylococcus aureus [13] = assay: Antibacterial activity against Staphylococcus aureus MLS-16 MTCC 2940 assessed as inhibition of bacterial growth incubated for 24 hrs by agar well diffusion method; type: functional; conditions: MLS-16 MTCC 2940, 24 h
Outline: (§5)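 Strains from MTCC; inoculum at 0.5 McFarland spread on Mueller-Hinton agar; 6 mm wells loaded with compound over 125–0.97 µg/mL; ciprofloxacin positive control (same range), DMSO negative control. Plates held 24 h at 37 °C; MIC taken as lowest concentration giving a clear inhibition zone. Triplicate runs, mean MIC reported.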

Candida albicans [14] = assay: Ratio of MFC to MIC against Candida albicans MTCC 7315; type: functional; outline: as §1
Staphylococcus aureus [15] = assay: Antibacterial activity against Staphylococcus aureus MTCC 96 assessed as inhibition of bacterial growth incubated for 24 hrs by agar well diffusion method; type: functional; conditions: MTCC 96, 24 h; outline: as §5
Candida albicans [16] = assay: Antifungal activity against Candida albicans MTCC 4748 assessed as inhibition of fungal growth incubated for 24 hrs by agar well diffusion method; type: functional; conditions: MTCC 4748, 24 h; outline: as §4
Micrococcus luteus = assay: Antibacterial activity against Micrococcus luteus MTCC 2470 assessed as inhibition of bacterial growth incubated for 24 hrs by agar well diffusion method; type: functional; conditions: MTCC 2470, 24 h; outline: as §5
Candida albicans [17] = assay: Ratio of MFC to MIC against Candida albicans MTCC 3018; type: functional; outline: as §1
Nakaseomyces glabratus [18] = assay: Antifungal activity against Candida glabrata MTCC 3019 assessed as inhibition of fungal growth incubated for 24 hrs by agar well diffusion method; type: functional; conditions: MTCC 3019, 24 h; outline: as §4
Candida albicans [19] = assay: Antifungal activity against Candida albicans MTCC 7315 assessed as inhibition of fungal growth incubated for 24 hrs by agar well diffusion method; type: functional; conditions: MTCC 7315, 24 h; outline: as §4
Candida albicans [20] = assay: Antifungal activity against Candida albicans MTCC 227 assessed as inhibition of fungal growth incubated for 24 hrs by agar well diffusion method; type: functional; conditions: MTCC 227, 24 h; outline: as §4
Raoultella planticola = assay: Antibacterial activity against Klebsiella planticola MTCC 530 assessed as inhibition of bacterial growth incubated for 24 hrs by agar well diffusion method; type: functional; conditions: MTCC 530, 24 h; outline: as §5
Pseudomonas aeruginosa [21] = assay: Antibacterial activity against Pseudomonas aeruginosa MTCC 2453 assessed as inhibition of bacterial growth incubated for 24 hrs by agar well diffusion method; type: functional; conditions: MTCC 2453, 24 h; outline: as §5
Candida albicans [22] = assay: Fungicidal activity against Candida albicans MTCC 7315 assessed as fungal killing incubated for 24 hrs; type: functional; conditions: MTCC 7315, 24 h; outline: as §3
Candida albicans [23] = assay: Fungicidal activity against Candida albicans MTCC 4748 assessed as fungal killing incubated for 24 hrs; type: functional; conditions: MTCC 4748, 24 h; outline: as §3
Candida albicans [24] = assay: Ratio of MFC to MIC against Candida albicans MTCC 227; type: functional; outline: as §1
Pichia sporocuriosa [25] = assay: Antifungal activity against Issatchenkia hanoiensis MTCC 4755 assessed as inhibition of fungal growth incubated for 24 hrs by agar well diffusion method; type: functional; conditions: MTCC 4755, 24 h; outline: as §4
Pseudomonas aeruginosa [26] = assay: Bactericidal activity against Pseudomonas aeruginosa MTCC 2453 assessed as bacterial killing incubated for 24 hrs; type: functional; conditions: MTCC 2453, 24 h; outline: as §2
Nakaseomyces glabratus [27] = assay: Fungicidal activity against Candida glabrata MTCC 3019 assessed as fungal killing incubated for 24 hrs; type: functional; conditions: MTCC 3019, 24 h; outline: as §3
Candida albicans [28] = assay: Fungicidal activity against Candida albicans MTCC 1637 assessed as fungal killing incubated for 24 hrs; type: functional; conditions: MTCC 1637, 24 h; outline: as §3
Candida albicans [29] = assay: Ratio of MFC to MIC against Candida albicans MTCC 183; type: functional
Pichia sporocuriosa [30] = assay: Fungicidal activity against Issatchenkia hanoiensis MTCC 4755 assessed as fungal killing incubated for 24 hrs; type: functional; conditions: MTCC 4755, 24 h; outline: as §3
Escherichia coli = assay: Ratio of MBC to MIC for Escherichia coli MTCC 739; type: functional
Candida parapsilosis = assay: Antifungal activity against Candida parapsilosis MTCC 1744 assessed as inhibition of fungal growth incubated for 24 hrs by agar well diffusion method; type: functional; conditions: Lodderomyces parapsilosis, MTCC 1744, 24 h; outline: as §4

MIC (Candida albicans [7])	MIC (Candida albicans [10])	MIC (Staphylococcus aureus [13])	MIC (Staphylococcus aureus [15])	MIC (Candida albicans [16])	MIC (Micrococcus luteus)	MIC (Nakaseomyces glabratus [18])	MIC (Candida albicans [19])	SMILES	Ratio (Staphylococcus aureus [1])	Ratio (Pichia kudriavzevii [2])	Ratio (Candida albicans [3])	Ratio (Nakaseomyces glabratus [4])	MBC (Bacillus subtilis [5])	MFC (Pichia kudriavzevii [6])	IC50 (MRC5)	Ratio (Staphylococcus aureus [9])	MBC (Staphylococcus aureus [11])	Ratio (Bacillus subtilis [12])	Ratio (Candida albicans [14])	Ratio (Candida albicans [17])	also measured
7.8 µg/mL (≈ 24.5 µM)	15.6 µg/mL (≈ 49 µM)	3.9 µg/mL (≈ 12.3 µM)	3.9 µg/mL (≈ 12.3 µM)	> 31.2 µg/mL	7.8 µg/mL (≈ 24.5 µM)	> 31.2 µg/mL	15.6 µg/mL (≈ 49 µM)	O=C(N/N=C/c1ccc(O)cc1)c1n[nH]c2c1Cc1ccccc1-2	2	2	2	2	15.6 µg/mL (≈ 49 µM)	31.2 µg/mL (≈ 98 µM)	35.6 µg/mL (≈ 112 µM)	2	7.8 µg/mL (≈ 24.5 µM)	2	2	2	MIC (Candida albicans [8]): inactive; MIC (Candida albicans [20]): 7.8 µg/mL (≈ 24.5 µM); MIC (Raoultella planticola): 7.8 µg/mL (≈ 24.5 µM); MIC (Pseudomonas aeruginosa [21]): 7.8 µg/mL (≈ 24.5 µM); MFC (Candida albicans [22]): 31.2 µg/mL (≈ 98 µM); MFC (Candida albicans [23]): > 62.5 µg/mL; Ratio (Candida albicans [24]): 2; MIC (Pichia sporocuriosa [25]): 31.2 µg/mL (≈ 98 µM); MBC (Pseudomonas aeruginosa [26]): 15.6 µg/mL (≈ 49 µM); MFC (Nakaseomyces glabratus [27]): > 62.5 µg/mL; MFC (Candida albicans [28]): 31.2 µg/mL (≈ 98 µM); Ratio (Candida albicans [29]): 2; MFC (Pichia sporocuriosa [30]): 62.4 µg/mL (≈ 196 µM); Ratio (Escherichia coli): 2; MIC (Candida parapsilosis): 15.6 µg/mL (≈ 49 µM)
3.9 µg/mL (≈ 10.3 µM)	7.8 µg/mL (≈ 20.6 µM)	3.9 µg/mL (≈ 10.3 µM)	3.9 µg/mL (≈ 10.3 µM)	7.8 µg/mL (≈ 20.6 µM)	3.9 µg/mL (≈ 10.3 µM)	7.8 µg/mL (≈ 20.6 µM)	7.8 µg/mL (≈ 20.6 µM)	COc1ccc2c(c1)Cc1c(C(=O)N/N=C/c3ccc(O)c(OC)c3)n[nH]c1-2	2	2	2	2	15.6 µg/mL (≈ 41.2 µM)	15.6 µg/mL (≈ 41.2 µM)	40.8 µg/mL (≈ 108 µM)	2	7.8 µg/mL (≈ 20.6 µM)	2	2	2	MIC (Candida albicans [8]; MTCC 183, 24 h): 15.6 µg/mL (≈ 41.2 µM); MIC (Candida albicans [20]): 3.9 µg/mL (≈ 10.3 µM); MIC (Raoultella planticola): 3.9 µg/mL (≈ 10.3 µM); MIC (Pseudomonas aeruginosa [21]): 7.8 µg/mL (≈ 20.6 µM); MFC (Candida albicans [22]): 15.6 µg/mL (≈ 41.2 µM); MFC (Candida albicans [23]): 15.6 µg/mL (≈ 41.2 µM); Ratio (Candida albicans [24]): 2; MIC (Pichia sporocuriosa [25]): 15.6 µg/mL (≈ 41.2 µM); MBC (Pseudomonas aeruginosa [26]): 15.6 µg/mL (≈ 41.2 µM); MFC (Nakaseomyces glabratus [27]): 15.6 µg/mL (≈ 41.2 µM); MFC (Candida albicans [28]): 15.6 µg/mL (≈ 41.2 µM); Ratio (Candida albicans [29]): 2; MFC (Pichia sporocuriosa [30]): 31.2 µg/mL (≈ 82.5 µM); Ratio (Escherichia coli): 2; MIC (Candida parapsilosis): 7.8 µg/mL (≈ 20.6 µM)
7.8 µg/mL (≈ 23.2 µM)	15.6 µg/mL (≈ 46.4 µM)	3.9 µg/mL (≈ 11.6 µM)	3.9 µg/mL (≈ 11.6 µM)	15.6 µg/mL (≈ 46.4 µM)	7.8 µg/mL (≈ 23.2 µM)	15.6 µg/mL (≈ 46.4 µM)	15.6 µg/mL (≈ 46.4 µM)	O=C(N/N=C/c1ccc(O)cc1)c1n[nH]c2c1Cc1cc(F)ccc1-2	2	2	2	2	15.6 µg/mL (≈ 46.4 µM)	31.2 µg/mL (≈ 92.8 µM)	28.9 µg/mL (≈ 85.9 µM)	2	7.8 µg/mL (≈ 23.2 µM)	2	2	2	MIC (Candida albicans [8]): inactive; MIC (Candida albicans [20]): 7.8 µg/mL (≈ 23.2 µM); MIC (Raoultella planticola): 7.8 µg/mL (≈ 23.2 µM); MIC (Pseudomonas aeruginosa [21]): 7.8 µg/mL (≈ 23.2 µM); MFC (Candida albicans [22]): 31.2 µg/mL (≈ 92.8 µM); MFC (Candida albicans [23]): 31.2 µg/mL (≈ 92.8 µM); Ratio (Candida albicans [24]): 2; MIC (Pichia sporocuriosa [25]): 31.2 µg/mL (≈ 92.8 µM); MBC (Pseudomonas aeruginosa [26]): 15.6 µg/mL (≈ 46.4 µM); MFC (Nakaseomyces glabratus [27]): 31.2 µg/mL (≈ 92.8 µM); MFC (Candida albicans [28]): 31.2 µg/mL (≈ 92.8 µM); Ratio (Candida albicans [29]): 2; MFC (Pichia sporocuriosa [30]): 62.4 µg/mL (≈ 186 µM); Ratio (Escherichia coli): 2; MIC (Candida parapsilosis): 15.6 µg/mL (≈ 46.4 µM)
